MrgX1 antag = blocks BAM8-22 activation of human MrgX1 receptor | MRGX1-HEK293 calcium flux, Fluo-4, BAM8-22 antagonism; active compounds read low | Q96LB2 | AID 588676 | 310,000 compounds, 1.3% hits | B-score at 10 µM;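 active = calcium-response B-score plate-corrected more than 3 library SD below zero, starting fluorescence within 5 deviations, no agonist response on first addition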;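 note: peak minus trough fluorescence over baseline after final BAM8-22 challenge near maximal dose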
Target sequence (Q96LB2 whole entry, looked up): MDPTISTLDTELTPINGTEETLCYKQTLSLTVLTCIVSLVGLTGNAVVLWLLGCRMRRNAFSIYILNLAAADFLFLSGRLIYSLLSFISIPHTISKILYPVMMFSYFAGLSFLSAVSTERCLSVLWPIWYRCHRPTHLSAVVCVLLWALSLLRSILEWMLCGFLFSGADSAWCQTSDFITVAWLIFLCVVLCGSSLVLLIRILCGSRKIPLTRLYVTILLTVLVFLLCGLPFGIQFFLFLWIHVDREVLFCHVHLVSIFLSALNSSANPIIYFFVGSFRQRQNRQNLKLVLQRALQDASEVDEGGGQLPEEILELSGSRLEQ
MrgX1 allo act = human MrgX1 positive allosteric modulation, primary screen; Q96LB2; 310,000 compounds, 0.63% hits; MrgX1-HEK293, Fluo-4 calcium flux, FDSS; active compounds read high; AID 588675; B-score at 10 µM;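 active = plate-corrected calcium response at least 3 library SD above typical, normal starting fluorescence, not activating the receptor alone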;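 note: compound read alongside a low EC10 to EC30 dose of BAM8-22 agonist; peak minus trough fluorescence over baseline measured at the second addition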
RGS4 pot = RGS4 potentiation or activation; HEK293 M3R/inducible RGS4, carbachol calcium flux Fluo4; active compounds read low; B-score at 10 µM; 310,000 compounds, 0.92% hits; AID 463111;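 active = B-score of the integrated calcium signal more than 4 SD below the library mean, with starting fluorescence not abnormally high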;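 note: negative B-score means reduced calcium response which marks RGS4 activation or potentiation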
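Also added: carbachol at ECmax as muscarinic agonist stimulus; Assay system: HEK293 cells with stable M3R and inducible RGS4; Timing: overnight RGS4 induction, 30 min dye load 37 °C, 20 min compound RT; Measured by: Fluo4-AM (2 µM) calcium-flux fluorescence, kinetic read.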
MrgX1 agonist = agonists of human MrgX1 receptor; B-score at 10 µM; 310,000 compounds, 0.44% hits; Q96LB2; MrgX1-HEK293 cells, Fluo-4 calcium fluorescence, agonist mode; active compounds read high;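 active = calcium response B-score plate-corrected fluorescence ratio at least 3 library SD, with starting fluorescence B-score inside 5 SD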
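times = overnight plating, then 30 min 37 °C plus 30 min room-temperature dye loading | assay system = stable human MrgX1 HEK293 cell line | input = fifteen thousand cells per well | signal = kinetic calcium dye fluorescence, Fluo-4 NW | dosing = compound delivered in addition one of three | read-out = B-scored fluorescence response ratio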
RGS4 block = inhibitors of human RGS4 | P49798 | HEK293 M3R/RGS4 inducible, Fluo-4 calcium flux; active compounds read high; triggered by carbachol at its EC20 | B-score at 10 µM | 310,000 compounds, 0.45% hits;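 active = B-score, a plate-corrected calcium signal, over three deviations above library mean, with baseline fluorescence within five deviations of library mean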;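 note: RGS4 expression induced by doxycycline in cells with stable M3 receptor; B-score is computed from the integrated fluorescence ratio over baseline after carbachol; higher B-score means a larger calcium signal and so more RGS4 inhibition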
Target sequence (P49798 whole entry, looked up): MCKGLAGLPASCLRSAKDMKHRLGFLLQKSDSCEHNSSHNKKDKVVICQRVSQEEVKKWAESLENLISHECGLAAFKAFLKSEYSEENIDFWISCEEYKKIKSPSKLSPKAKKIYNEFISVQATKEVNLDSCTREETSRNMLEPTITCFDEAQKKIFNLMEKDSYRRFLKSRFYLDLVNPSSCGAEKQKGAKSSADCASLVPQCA
Large screens that a line does not name were inactive; ! = not confirmed by another sample. An excerpt weighted towards active compounds, which were near 3.5% of everything screened.

Cc1ccc(CCNC(=O)Cn2ccc3cc(S(=O)(=O)N4CCCC4)ccc32)cc1	none
CCOC(=O)C1=C(C)N=c2s/c(=C/c3ccc(OCC(=O)O)c(OC)c3)c(=O)n2C1c1ccc(Cl)cc1 (centres undefined)	none
Cc1ccc(NC2=NCC(=O)N2CCc2ccccc2)cc1C	none
O=[N+]([O-])c1ccc(Cl)c(S(=O)(=O)Nc2ccc(-c3ccc(N4CCCC4)nn3)cc2)c1	none
O=C(CSc1nnc(NC(=O)c2cccc(F)c2)s1)NCc1ccco1	none
Clc1ccc(SCc2cc(-c3ccc(Cl)cc3)on2)cc1	RGS4 pot -8
C(#Cc1ccccc1)C[N+]1(CC#Cc2ccccc2)CCCC1	RGS4 pot -8.1
CCCCN(CC)CCCNC(=O)C1CCN(c2ncnc3c2sc2cccc(F)c23)CC1	RGS4 pot -7.1
CC1Cc2ccccc2N1Cc1cc(=O)n2ccsc2n1 (centres undefined)	none (no result: RGS4 pot, RGS4 block)
CCOC(=O)C1CCCN(C(c2ccccn2)c2c(C)[nH]c3ccccc23)C1 (centres undefined)	RGS4 pot -8.4
COc1ccc(N2C(=O)[C@H]3[C@@H](C2=O)C2c4ccccc4C=NN2[C@H]3C(=O)C(C)(C)C)cc1 (some centres undefined)	none
c1ccc(CCN2CCN=C2Nc2ccccc2)cc1	none
COc1ccccc1-n1c(-c2ccccc2)c[n+]2c1CCc1ccccc1-2	RGS4 pot -7.9!
COc1ccc(N2C(=O)CCC(C(=O)N3CCCCCC3)C2c2ccc(OC)c(OC)c2)cc1 (centres undefined)	none
Cc1cccc(NC(=O)C2CCCN2/C=C/C(=O)C(F)(F)F)c1C (centres undefined)	none
CCCN(CCC)S(=O)(=O)c1ccc(C(=O)OCCN2C(=O)c3cccc4c(N5CCOCC5)ccc(c34)C2=O)cc1	RGS4 pot -8.7
CCOC(=O)/C(=C/Nc1ccc(F)cc1)[N+](=O)[O-]	none
Cc1cc(C(=O)Nc2ccc3c(c2)OCO3)cs1	none
Cc1c(N=C2N=C(NC(=O)c3cccs3)c3ccccc32)c(=O)n(-c2ccccc2)n1C	MrgX1 agonist 33
COc1cc(/C=c2\s/c(=C(/C#N)C(=O)N3CCCC3)n(-c3ccccc3)c2=O)ccc1O	MrgX1 allo act 14
CC(CCc1ccccc1)NC(=O)COc1cc(F)ccc1[N+](=O)[O-] (centres undefined)	MrgX1 allo act 8.3
O=C(CCN1CCCCCC1)c1ccccc1	MrgX1 agonist 31 (no result: RGS4 pot, RGS4 block)
COc1ccc([N+](=O)[O-])c(S(=O)(=O)c2ccccc2)n1	MrgX1 antag -6.2
CC(C)CN(C(=O)COC(=O)COc1ccc2c(c1)CCC2)c1c(N)n(Cc2ccccc2)c(=O)[nH]c1=O	none
C=CCNC(=O)CSc1nnc(-c2ccc(S(=O)(=O)N3CCCC3)cc2)n1C	none
CCN1CCCC1CNC(=O)c1ccc(Sc2ccc(F)cc2)c([N+](=O)[O-])c1 (centres undefined)	RGS4 pot -9.9
CN1C(=O)C(N=Nc2ccccc2C(=O)O)N(C)C1=S (centres undefined)	MrgX1 agonist 48
COc1ccc(/C=C/c2nnc(NC(=O)CC(C)C)s2)cc1	none
COc1ccc(OC)c(S(=O)(=O)N2CCC(C(=O)NCc3ccc4c(c3)OCO4)CC2)c1	none
COc1ccc(N2C(=O)CSC2c2ccc([N+](=O)[O-])cc2)cc1 (centres undefined)	none
Cc1ccc(Cl)cc1N1CCN(C(=O)c2cc3c(=O)n(C)c4ccccc4c3n2C)CC1	RGS4 pot -7.2
Cc1ccc2nc(C)/c(=N\O)c(C)nc2c1	MrgX1 allo act 10
COc1ccccc1Nc1nnc(SCc2nnc(-c3cc(OC)c(OC)c(OC)c3)o2)s1	MrgX1 allo act 7.1
CC(=O)Nc1cccc(NC(=O)c2csc(C)c2)c1	none
CCCCN(C)S(=O)(=O)c1ccc(C(=O)Nc2nnc(-c3cccs3)o2)cc1	MrgX1 agonist 31
Cc1cc(C(=O)COC(=O)c2ccccc2Br)c(C)n1CC1CCCO1 (centres undefined)	none
CCOC(=O)C1CCN(S(=O)(=O)c2ccc3[nH]c4c(c3c2)CCCC4)CC1	none
Cc1sc2ncnc(NCC(O)c3ccccc3)c2c1C (centres undefined)	none
Cc1cc(C(=O)N2CCc3ccccc3C2)on1	none
Cc1cccc2[nH]c3c(=O)n(CCN4CCNCC4)cnc3c12	none
COc1cc(/C=C(\C#N)C(=O)NC2CCCCC2C)ccc1OS(=O)(=O)c1ccc(C)cc1 (centres undefined)	none
CCOC(=O)c1c(N2C(=O)Nc3ccccc3N2O)sc2c1CCCC2	MrgX1 agonist 37
CC(Oc1ccc(Br)cc1)C(=O)NC1CCN(Cc2ccccc2)CC1 (centres undefined)	RGS4 pot -7.6
Cc1ccccc1CN1CCN(C(=O)c2cc(-c3ccncc3)nc3ccccc23)CC1	RGS4 pot -7.1
CC12CCC(C/C1=N\OC(=O)c1ccc(F)cc1)C2(C)C (centres undefined)	MrgX1 allo act 8.45
O=C1OC(c2ccc(Br)cc2)=N/C1=C\N1CCCCC1	MrgX1 antag -5.59
COc1ccc(C(CCN(Cc2ccc(OC)c(OC)c2)C(C)=O)c2ccccc2)cc1 (centres undefined)	none
CN(Cc1cn(C)c2ccccc12)C(=S)Nc1cc(F)cc(F)c1	none
Cc1cc(NC(=O)CSCC(=O)OC(C)C(=O)N(C)Cc2ccccc2)no1 (centres undefined)	MrgX1 antag -7.41
CCOc1ccc(S(=O)(=O)NC(=O)c2ccccc2)cc1	none
COc1cccc(C2c3c(-c4cc(Cl)c(C)cc4O)n[nH]c3C(=O)N2Cc2cccnc2)c1 (centres undefined)	RGS4 block 11
C#CCOCCOCCOCCNc1nc(N2CCN(C(=O)CCCCCCCCCCNC(=O)[C@H](CCCN=C(N)N)n3cc(C[C@@H](C)CC)nn3)CC2)nc(N2CCN(C(=O)CCCCCCCCCCNC(=O)[C@@H]([C@H](C)CC)n3cc(CCCCCN)nn3)CC2)n1	MrgX1 agonist 51 (no result: RGS4 pot, RGS4 block)
CCc1nnc(NC(=O)CSc2nnc(-c3ccc(NS(=O)(=O)c4ccccc4)cc3)o2)s1	none
CCOC(=O)/C(C#N)=C/c1cccc([N+](=O)[O-])c1	none
Cc1ccc(-n2nc(C)c(/C=N/NC(=O)c3cccnc3)c2Cl)cc1	MrgX1 antag -4.8
O=C(COC(=O)c1cccnc1Cl)Nc1cc(S(=O)(=O)N2CCCCC2)ccc1Cl	none
Cc1cc(C)c[n+](-c2[nH]c(=O)sc2/C=N/NC([S-])=Nc2ccccc2)c1	MrgX1 antag -6.7
C=CCn1c(C)cc(C(=O)CN2NS(=O)(=O)c3ccccc3C2=O)c1C	MrgX1 allo act 7.1
COc1ccc(CNC(=O)CN(Cc2ccccc2)S(=O)(=O)c2ccc(Cl)cc2)cc1	MrgX1 antag -4.9
CCOc1cc(/C=N/Nc2nc(-c3cccs3)c(NC(C)=O)s2)ccc1O	none
O=[N+]([O-])c1cc([N+](=O)[O-])c(N2CCOCC2)cc1NCc1ccccc1	MrgX1 antag -9.6
O=c1c(Cl)c(N2CCOCC2)cnn1-c1nc2ccccc2[nH]1	MrgX1 antag -7.1
CCc1c(C)nc2cc(-c3ccc(Cl)cc3)[nH]n2c1=O	none
COc1ccc(/C=C(\C#N)C(=O)c2c(C)[nH]c3ccccc23)cc1OC	MrgX1 agonist 32
C[C@H](NC(=O)c1nc[nH]c1C(=O)N[C@@H](CCCCNC(=O)OC(C)(C)C)C(=O)OC(C)(C)C)C(=O)OCc1ccccc1	none
O=C(O)c1ccc(NNC(=S)Nc2cc(C(F)(F)F)ccc2Cl)cc1	none
O=C(Nc1ncc2c(n1)-c1ccccc1CC2)c1cccc(Cl)c1	none
COc1ccc(N2C(=O)[C@@H]3[C@H](C2=O)[C@H]2c4ccccc4C=CN2[C@@H]3C(=O)Nc2ccccc2)cc1	MrgX1 antag -7.1 (no result: RGS4 pot, RGS4 block)
